In ChEMBL document CHEMBL4689842, “EUbOPEN Chemogenomics Library wave 1” (2021):

Tested on: HEK-293T
Experiment: Multiplex assay against HEK293T;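 as to Population Tubulin-Different-Phenotype (%): share of the cells with healthy nuclei that show this phenotype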
Format: toxicity, cell-based
Conditions: human
Procedure, shortened: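 Tubulin, mitochondrial-mass and membrane-permeability phenotypes are per cents of healthy-nucleus cells. Cells were gated by CellPathfinder machine learning into Hoechst high-intensity objects or normal cells, normal cells into healthy, pyknosed or fragmented nuclei, and pyknosed cells into mitotic or apoptotic. Before that, live cells stained at seeding with Hoechst33342, BioTracker Green Microtubule Cytoskeleton Dye, MitoTracker Red and Annexin V Alexa Fluor 680 were imaged on a CQ1 microscope at 37°C and 5% CO2 after compound addition.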

[1] = 12 h, 1 µM, compound concentration 1 uM, replicate 1
[2] = 12 h, 1 µM, compound concentration 1 uM, replicate 2
[3] = 12 h, 10 µM, compound concentration 10 uM, replicate 1
[4] = 12 h, 10 µM, compound concentration 10 uM, replicate 2
[5] = 24 h, 1 µM, compound concentration 1 uM, replicate 1
[6] = 24 h, 1 µM, compound concentration 1 uM, replicate 2
[7] = 24 h, 10 µM, compound concentration 10 uM, replicate 1
[8] = 24 h, 10 µM, compound concentration 10 uM, replicate 2
[9] = 48 h, 1 µM, compound concentration 1 uM, replicate 1
[10] = 48 h, 1 µM, compound concentration 1 uM, replicate 2
[11] = 48 h, 10 µM, compound concentration 10 uM, replicate 1
[12] = 48 h, 10 µM, compound concentration 10 uM, replicate 2

## C[C@@H](NCCCc1cccc(C(F)(F)F)c1)c1cccc2ccccc12.Cl [CINACALCET HYDROCHLORIDE]
[1]
  Population Apoptotic (%): 48%
  Population Fragmented Nuclei (%): 4%
  Population Healthy Nuclei (%): 49%
  Population Hoechst High Intensity Objects (%): 8%
  Population Membrane Permeable-Phenotype (%): 2%
  Population Mitochondria Different-Phenotype (%): 90%
  Population Mitotic Cells (%): 51%
  Population Normal (%): 91%
  Population Pyknosed Nuclei (%): 46%
  Population Tubulin-Different-Phenotype (%): 72%
  Total Cell Count: 382
[2]
  Population Apoptotic (%): 16%
  Population Fragmented Nuclei (%): 7%
  Population Healthy Nuclei (%): 32%
  Population Hoechst High Intensity Objects (%): 3%
  Population Membrane Permeable-Phenotype (%): 6%
  Population Mitochondria Different-Phenotype (%): 51%
  Population Mitotic Cells (%): 83%
  Population Normal (%): 96%
  Population Pyknosed Nuclei (%): 60%
  Population Tubulin-Different-Phenotype (%): 67%
  Total Cell Count: 158
[3]
  Population Apoptotic (%): 87%
  Population Fragmented Nuclei (%): 12%
  Population Healthy Nuclei (%): 13%
  Population Hoechst High Intensity Objects (%): 19%
  Population Membrane Permeable-Phenotype (%): 0%
  Population Mitochondria Different-Phenotype (%): 95%
  Population Mitotic Cells (%): 12%
  Population Normal (%): 80%
  Population Pyknosed Nuclei (%): 74%
  Population Tubulin-Different-Phenotype (%): 95%
  Total Cell Count: 195
[4]
  Population Apoptotic (%): 80%
  Population Fragmented Nuclei (%): 3%
  Population Healthy Nuclei (%): 11%
  Population Hoechst High Intensity Objects (%): 4%
  Population Mitotic Cells (%): 19%
  Population Normal (%): 95%
  Population Pyknosed Nuclei (%): 84%
  Population Tubulin-Different-Phenotype (%): 90%
  Total Cell Count: 193
[5]
  Population Apoptotic (%): 40%
  Population Healthy Nuclei (%): 61%
  Population Hoechst High Intensity Objects (%): 7%
  Population Membrane Permeable-Phenotype (%): 1%
  Population Mitochondria Different-Phenotype (%): 77%
  Population Mitotic Cells (%): 59%
  Population Normal (%): 92%
  Population Pyknosed Nuclei (%): 30%
  Population Tubulin-Different-Phenotype (%): 63%
  Total Cell Count: 417
[6]
  Population Apoptotic (%): 28%
  Population Fragmented Nuclei (%): 8%
  Population Healthy Nuclei (%): 48%
  Population Hoechst High Intensity Objects (%): 4%
  Population Membrane Permeable-Phenotype (%): 6%
  Population Mitochondria Different-Phenotype (%): 47%
  Population Mitotic Cells (%): 71%
  Population Normal (%): 95%
  Population Pyknosed Nuclei (%): 43%
  Population Tubulin-Different-Phenotype (%): 60%
  Total Cell Count: 201
[7]
  Population Apoptotic (%): 87%
  Population Fragmented Nuclei (%): 15%
  Population Healthy Nuclei (%): 15%
  Population Hoechst High Intensity Objects (%): 19%
  Population Membrane Permeable-Phenotype (%): 3%
  Population Mitotic Cells (%): 12%
  Population Normal (%): 80%
  Population Pyknosed Nuclei (%): 68%
  Population Tubulin-Different-Phenotype (%): 96%
  Total Cell Count: 227
[8]
  Population Apoptotic (%): 86%
  Population Fragmented Nuclei (%): 4%
  Population Healthy Nuclei (%): 18%
  Population Hoechst High Intensity Objects (%): 8%
  Population Membrane Permeable-Phenotype (%): 6%
  Population Mitochondria Different-Phenotype (%): 100%
  Population Mitotic Cells (%): 13%
  Population Normal (%): 91%
  Population Pyknosed Nuclei (%): 76%
  Population Tubulin-Different-Phenotype (%): 84%
  Total Cell Count: 198
[9]
  Population Apoptotic (%): 27%
  Population Fragmented Nuclei (%): 7%
  Population Healthy Nuclei (%): 79%
  Population Membrane Permeable-Phenotype (%): 1%
  Population Mitochondria Different-Phenotype (%): 43%
  Population Mitotic Cells (%): 72%
  Population Pyknosed Nuclei (%): 12%
  Population Tubulin-Different-Phenotype (%): 48%
  Total Cell Count: 730
[10]
  Population Apoptotic (%): 21%
  Population Fragmented Nuclei (%): 3%
  Population Healthy Nuclei (%): 74%
  Population Hoechst High Intensity Objects (%): 5%
  Population Membrane Permeable-Phenotype (%): 9%
  Population Mitochondria Different-Phenotype (%): 23%
  Population Mitotic Cells (%): 78%
  Population Normal (%): 94%
  Population Pyknosed Nuclei (%): 22%
  Population Tubulin-Different-Phenotype (%): 57%
  Total Cell Count: 266
[11]
  Population Apoptotic (%): 90%
  Population Fragmented Nuclei (%): 24%
  Population Healthy Nuclei (%): 12%
  Population Hoechst High Intensity Objects (%): 18%
  Population Membrane Permeable-Phenotype (%): 0%
  Population Mitochondria Different-Phenotype (%): 100%
  Population Mitotic Cells (%): 9%
  Population Normal (%): 81%
  Population Pyknosed Nuclei (%): 63%
  Population Tubulin-Different-Phenotype (%): 86%
  Total Cell Count: 216
[12]
  Population Apoptotic (%): 89%
  Population Fragmented Nuclei (%): 6%
  Population Healthy Nuclei (%): 18%
  Population Hoechst High Intensity Objects (%): 9%
  Population Membrane Permeable-Phenotype (%): 8%
  Population Mitochondria Different-Phenotype (%): 94%
  Population Mitotic Cells (%): 10%
  Population Normal (%): 90%
  Population Pyknosed Nuclei (%): 75%
  Population Tubulin-Different-Phenotype (%): 70%
  Total Cell Count: 203
